# Laboratory results from ChEMBL document CHEMBL5241123, “Homopurine guanine-rich sequences in complex with N-methyl mesoporphyrin IX form parallel G-quadruplex dimers and display a unique symmetry tetrad” (Bioorg Med Chem, 2023).
# Calls of active or inactive are those of the source. The rule behind the calls is not given here.
# How the values were obtained:
# Assay type in all cases: nucleic-acid assay
# Quadruplex DNA [1] = experiment: Binding affinity to G-quadruplex homo-purine guanine-rich GA1 (GAGGGAGGGAGGGAAAAGGGGA) DNA (unknown origin) at DNA:compound concentration ratio of 2:1 in 5K buffer by fluorescence titration based analysis
# Procedure, shortened: (§1)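 Fluorescence titration at 20 °C in 5K buffer: ~1.0 μM NMM titrated with 140-270 μM annealed DNA to a final [DNA]/[NMM] of at least eight. Excitation 395-398 nm (UV-Vis isosbestic points), emission 560-720 nm. Single-component SVD, fit to 1:1, 1:2 and 2:1 models. Ka is the average of at least three trials.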
# Quadruplex DNA [2] = experiment: Binding affinity to G-quadruplex homo-purine guanine-rich GA2 (GAGGGAGGGAAAAGGGGAGGGA) DNA (unknown origin) assessed as hypochromicity at 3.3 uM in 5K buffer by circular dichroism scan analysis
# Quadruplex DNA [3] = experiment: Binding affinity to G-quadruplex homo-purine guanine-rich GA3 (AGGGAAAAGGGGAGGGAAAAGGGGA) DNA (unknown origin) at DNA:compound concentration ratio of 1:2 in 5K buffer by fluorescence titration based analysis; procedure, shortened: as §1
# Quadruplex DNA [4] = experiment: Stabilization and preservation of G-quadruplex homo-purine guanine-rich GA2 (GAGGGAGGGAAAAGGGGAGGGA) DNA (unknown origin) parallel structure conformation at 2 equivalents in 100K buffer by circular dichroism scan analysis; conditions: dose 2.0 equiv
# Procedure, shortened: (§2)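 CD scans at 20 °C of ~4 μM annealed DNA, alone or with 2 eq. NMM, in 100K buffer. Range 220-330 nm, 1 cm cuvette, 2 nm bandwidth, five scans averaged.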
# Quadruplex DNA [5] = experiment: Binding affinity to G-quadruplex homo-purine guanine-rich GA3 (AGGGAAAAGGGGAGGGAAAAGGGGA) DNA (unknown origin) assessed as red shift at 3.3 uM in 5K buffer by circular dichroism scan analysis
# Quadruplex DNA [6] = experiment: Stabilization and preservation of G-quadruplex homo-purine guanine-rich GA3 (AGGGAAAAGGGGAGGGAAAAGGGGA) DNA (unknown origin) parallel structure conformation at 2 equivalents in 100K buffer by circular dichroism scan analysis; conditions: dose 2.0 equiv; procedure, shortened: as §2
# Quadruplex DNA [7] = experiment: Stabilization and preservation of G-quadruplex homo-purine guanine-rich GA3 (AGGGAAAAGGGGAGGGAAAAGGGGA) DNA (unknown origin) parallel structure conformation at 2 equivalents in 100K buffer by native PAGE analysis; conditions: dose 2.0 equiv
# Procedure, shortened: (§3)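 Native 15% polyacrylamide gel in 1×TBE plus 10 mM KCl. Samples of ~50 μM DNA, alone or with 2 eq. NMM, in 100K buffer. Run 150 min at 150 V at room temperature after pre-running, with a dT15-dT57 ladder. Stains-All visualization.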
# Quadruplex DNA [8] = experiment: Stabilization and preservation of G-quadruplex homo-purine guanine-rich GA1 (GAGGGAGGGAGGGAAAAGGGGA) DNA (unknown origin) parallel structure conformation assessed as increased homogeneity at 2 equivalents in 100K buffer by native PAGE analysis; conditions: dose 2.0 equiv; procedure, shortened: as §3
# Quadruplex DNA [9] = experiment: Binding affinity to G-quadruplex homo-purine guanine-rich GA2 (GAGGGAGGGAAAAGGGGAGGGA) DNA (unknown origin) at DNA:compound concentration ratio of 2:1 in 5K buffer by fluorescence titration based analysis; procedure, shortened: as §1
# Quadruplex DNA [10] = experiment: Stabilization and preservation of G-quadruplex homo-purine guanine-rich GA2 (GAGGGAGGGAAAAGGGGAGGGA) DNA (unknown origin) parallel structure conformation assessed as increase in melting temperature at 2 equivalents in 100K buffer by UV-Visible melting analysis; conditions: dose 2.0 equiv
# Procedure, shortened: (§4)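 ~4 μM DNA with or without 2 eq. NMM in 100K buffer (10 mM LiCaco pH 7.2, 100 mM KCl), annealed then cooled slowly. UV-Vis melting 20-90 °C, 0.5 or 0.2 °C/min, signal at 295 nm corrected at 335 nm. Tm and ΔH from a two-state fit (hysteresis under 3 °C).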
# Quadruplex DNA [11] = experiment: Binding affinity to G-quadruplex homo-purine guanine-rich GA1 (GAGGGAGGGAGGGAAAAGGGGA) DNA (unknown origin) assessed as hypochromicity at 3.3 uM in 5K buffer by UV-Vis titration based analysis
# Procedure, shortened: (§5)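 NMM (~3-4 μM, absorbance ~0.5, 1 cm cuvette) in 5K buffer (10 mM LiCaco pH 7.2, 95 mM LiCl, 5 mM KCl), titrated with DNA annealed in 5K buffer (170-470 μM, final [DNA]/[NMM] at least five), 2 min equilibration per addition, spectra 350-480 nm at 20 °C. SVD analysis, fit with NMM concentration fixed. Ka is the average of at least three trials.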
# Quadruplex DNA [12] = experiment: Binding affinity to G-quadruplex homo-purine guanine-rich GA2 (GAGGGAGGGAAAAGGGGAGGGA) DNA (unknown origin) at DNA:compound concentration ratio of 1:1 in 5K buffer by UV-Vis titration based analysis; procedure, shortened: as §5
# Quadruplex DNA [13] = experiment: Binding affinity to G-quadruplex homo-purine guanine-rich GA3 (AGGGAAAAGGGGAGGGAAAAGGGGA) DNA (unknown origin) assessed as hypochromicity at 3.3 uM in 5K buffer by circular dichroism scan analysis
# Quadruplex DNA [14] = experiment: Binding affinity to G-quadruplex homo-purine guanine-rich GA3 (AGGGAAAAGGGGAGGGAAAAGGGGA) DNA (unknown origin) at DNA:compound concentration ratio of 2:1 in 5K buffer by UV-Vis titration based analysis; procedure, shortened: as §5
# Quadruplex DNA [15] = experiment: Stabilization and preservation of G-quadruplex homo-purine guanine-rich GA3 (AGGGAAAAGGGGAGGGAAAAGGGGA) DNA (unknown origin) parallel structure conformation assessed as increase in enthalpy change associated with melting transition at 2 equivalents in 100K buffer by UV-Visible melting analysis; conditions: dose 2.0 equiv; procedure, shortened: as §4
# Quadruplex DNA [16] = experiment: Binding affinity to G-quadruplex homo-purine guanine-rich GA3 (AGGGAAAAGGGGAGGGAAAAGGGGA) DNA (unknown origin) at DNA:compound concentration ratio of 1:1 in 5K buffer by UV-Vis titration based analysis; procedure, shortened: as §5
# Quadruplex DNA [17] = experiment: Binding affinity to G-quadruplex homo-purine guanine-rich GA1 (GAGGGAGGGAGGGAAAAGGGGA) DNA (unknown origin) at DNA:compound concentration ratio of 1:1 in 5K buffer by UV-Vis titration based analysis; procedure, shortened: as §5
# Quadruplex DNA [18] = experiment: Binding affinity to G-quadruplex homo-purine guanine-rich GA1 (GAGGGAGGGAGGGAAAAGGGGA) DNA (unknown origin) assessed as red shift at 3.3 uM in 5K buffer by UV-Vis titration based analysis; procedure, shortened: as §5
# Quadruplex DNA [19] = experiment: Binding affinity to G-quadruplex homo-purine guanine-rich GA2 (GAGGGAGGGAAAAGGGGAGGGA) DNA (unknown origin) at DNA:compound concentration ratio of 1:2 in 5K buffer by fluorescence titration based analysis; procedure, shortened: as §1
# Quadruplex DNA [20] = experiment: Binding affinity to G-quadruplex homo-purine guanine-rich GA2 (GAGGGAGGGAAAAGGGGAGGGA) DNA (unknown origin) at DNA:compound concentration ratio of 1:1 in 5K buffer by fluorescence titration based analysis; procedure, shortened: as §1
# Quadruplex DNA [21] = experiment: Stabilization and preservation of G-quadruplex homo-purine guanine-rich GA1 (GAGGGAGGGAGGGAAAAGGGGA) DNA (unknown origin) parallel structure conformation assessed as increase in melting temperature at 2 equivalents in 100K buffer by UV-Visible melting analysis; conditions: dose 2.0 equiv; procedure, shortened: as §4
# Quadruplex DNA [22] = experiment: Binding affinity to G-quadruplex homo-purine guanine-rich GA3 (AGGGAAAAGGGGAGGGAAAAGGGGA) DNA (unknown origin) at DNA:compound concentration ratio of 1:1 in 5K buffer by fluorescence titration based analysis; procedure, shortened: as §1
# Quadruplex DNA [23] = experiment: Binding affinity to G-quadruplex homo-purine guanine-rich GA2 (GAGGGAGGGAAAAGGGGAGGGA) DNA (unknown origin) assessed as red shift at 3.3 uM in 5K buffer by circular dichroism scan analysis
# Quadruplex DNA [24] = experiment: Stabilization and preservation of G-quadruplex homo-purine guanine-rich GA2 (GAGGGAGGGAAAAGGGGAGGGA) DNA (unknown origin) parallel structure conformation assessed as elimination of higher order species at 2 equivalents in 100K buffer by native PAGE analysis; conditions: dose 2.0 equiv; procedure, shortened: as §3
# Quadruplex DNA [25] = experiment: Stabilization and preservation of G-quadruplex homo-purine guanine-rich GA2 (GAGGGAGGGAAAAGGGGAGGGA) DNA (unknown origin) parallel structure conformation assessed as increase in enthalpy change associated with melting transition at 2 equivalents in 100K buffer by UV-Visible melting analysis; conditions: dose 2.0 equiv; procedure, shortened: as §4
# Quadruplex DNA [26] = experiment: Binding affinity to G-quadruplex homo-purine guanine-rich GA1 (GAGGGAGGGAGGGAAAAGGGGA) DNA (unknown origin) at DNA:compound concentration ratio of 1:1 in 5K buffer by fluorescence titration based analysis; procedure, shortened: as §1
# Quadruplex DNA [27] = experiment: Binding affinity to G-quadruplex homo-purine guanine-rich GA3 (AGGGAAAAGGGGAGGGAAAAGGGGA) DNA (unknown origin) at DNA:compound concentration ratio of 2:1 in 5K buffer by fluorescence titration based analysis; procedure, shortened: as §1
# Quadruplex DNA [28] = experiment: Binding affinity to G-quadruplex homo-purine guanine-rich GA1 (GAGGGAGGGAGGGAAAAGGGGA) DNA (unknown origin) at DNA:compound concentration ratio of 2:1 in 5K buffer by UV-Vis titration based analysis; procedure, shortened: as §5
# Quadruplex DNA [29] = experiment: Binding affinity to G-quadruplex homo-purine guanine-rich GA1 (GAGGGAGGGAGGGAAAAGGGGA) DNA (unknown origin) at DNA:compound concentration ratio of 1:2 in 5K buffer by fluorescence titration based analysis; procedure, shortened: as §1
# Quadruplex DNA [30] = experiment: Binding affinity to G-quadruplex homo-purine guanine-rich GA1 (GAGGGAGGGAGGGAAAAGGGGA) DNA (unknown origin) at DNA:compound concentration ratio of 1:2 in 5K buffer by UV-Vis titration based analysis; procedure, shortened: as §5
# Quadruplex DNA [31] = experiment: Stabilization and preservation of G-quadruplex homo-purine guanine-rich GA1 (GAGGGAGGGAGGGAAAAGGGGA) DNA (unknown origin) parallel structure conformation at 2 equivalents in 100K buffer by circular dichroism scan analysis; conditions: dose 2.0 equiv; procedure, shortened: as §2
# Quadruplex DNA [32] = experiment: Stabilization and preservation of G-quadruplex homo-purine guanine-rich GA1 (GAGGGAGGGAGGGAAAAGGGGA) DNA (unknown origin) parallel structure conformation assessed as increase in enthalpy change associated with melting transition at 2 equivalents in 100K buffer by UV-Visible melting analysis; conditions: dose 2.0 equiv; procedure, shortened: as §4
# Quadruplex DNA [33] = experiment: Stabilization and preservation of G-quadruplex homo-purine guanine-rich GA3 (AGGGAAAAGGGGAGGGAAAAGGGGA) DNA (unknown origin) parallel structure conformation assessed as increase in melting temperature at 2 equivalents in 100K buffer by UV-Visible melting analysis; conditions: dose 2.0 equiv; procedure, shortened: as §4
# Quadruplex DNA [34] = experiment: Binding affinity to G-quadruplex homo-purine guanine-rich GA3 (AGGGAAAAGGGGAGGGAAAAGGGGA) DNA (unknown origin) at DNA:compound concentration ratio of 1:2 in 5K buffer by UV-Vis titration based analysis; procedure, shortened: as §5
smiles,measurement,setting,value
CCC1=C(C)c2cc3c(C)c(CCC(=O)O)c(cc4nc(cc5[nH]c(cc1n2)c(C)c5CC)C(C)=C4CCC(=O)O)n3C,Ka,Quadruplex DNA [1],1.1 µM⁻¹
same,Activity,Quadruplex DNA [2],19%
same,Ka,Quadruplex DNA [3],0.2 µM⁻¹
same,Activity,Quadruplex DNA [4],Active
same,Activity,Quadruplex DNA [5],21.4 nm
same,Activity,Quadruplex DNA [6],Active
same,Activity,Quadruplex DNA [7],Active
same,Activity,Quadruplex DNA [8],Active
same,Ka,Quadruplex DNA [9],3.7 µM⁻¹
same,ΔTm,Quadruplex DNA [10],13.1 °C
same,Activity,Quadruplex DNA [11],21%
same,Ka,Quadruplex DNA [12],1.4 µM⁻¹
same,Activity,Quadruplex DNA [13],28%
same,Ka,Quadruplex DNA [14],0.96 µM⁻¹
same,deltaH,Quadruplex DNA [15],3.35 kcal/mol
same,Ka,Quadruplex DNA [16],0.24 µM⁻¹
same,Ka,Quadruplex DNA [17],0.19 µM⁻¹
same,Activity,Quadruplex DNA [18],21 nm
same,Ka,Quadruplex DNA [19],0.36 µM⁻¹
same,Ka,Quadruplex DNA [20],1 µM⁻¹
same,ΔTm,Quadruplex DNA [21],14.6 °C
same,Ka,Quadruplex DNA [22],0.4 µM⁻¹
same,Activity,Quadruplex DNA [23],21.3 nm
same,Activity,Quadruplex DNA [24],Active
same,deltaH,Quadruplex DNA [25],15.1 kcal/mol
same,Ka,Quadruplex DNA [26],0.4 µM⁻¹
same,Ka,Quadruplex DNA [27],1.1 µM⁻¹
same,Ka,Quadruplex DNA [28],0.8 µM⁻¹
same,Ka,Quadruplex DNA [29],0.18 µM⁻¹
same,Ka,Quadruplex DNA [30],0.07 µM⁻¹
same,Activity,Quadruplex DNA [31],Active
same,deltaH,Quadruplex DNA [32],19.4 kcal/mol
same,ΔTm,Quadruplex DNA [33],7 °C
same,Ka,Quadruplex DNA [34],0.1 µM⁻¹
